From PubChem
Sampled rows, rich in hits. Any-hit rate of the full collection: about 6.4%.
HUVEC prolif 384: inhibitors of HUVEC proliferation, primary screen, cell-based, 384-well | CellTiter-Glo luminescence, 72 h; hits give low values | viability, % at 10 µM (by protocol) | 86,000 tested, 1.1% active;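 active = viability at or below 30%; inactive = viability above 30%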;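 note: 100% = median luminescence of DMSO-only cell control wells on each plate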
Jurkat tox 60K: cytotoxicity toward Jurkat T cells, primary screen, cytotoxicity control, cell-based, Jurkat E6.1, 60K MLSMR library; Jurkat E6.1 viability, ATP luminescence, 48 h; inhibition, % at 4 µM; 56,000 tested, 1.2% active;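 active = inhibition above the mean inhibition of all tested compounds plus 3 SD, cut at about 28% in these data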
H69AR growth 86K: proliferation blockers of H69AR lung cancer cells, primary screen, cell-based, human, 86K library. H69AR lung tumor viability, ATP luminescence, 72 h; hits give low values. viability, % at 10 µM. 85,000 tested, 6% active. AID 598, 2007;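 active = viability at or below 40%; inactive = viability above 40%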;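 note: multidrug resistant small cell line overexpressing MRP-1 efflux transporter; 100% = mean luminescence of untreated control wells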
Lung fibro prol: antiproliferative effect on LL 47 fibroblasts – human, LL 47 cells, CellTiter-Glo luminescence, primary screen. LL 47 human lung fibroblast viability, ATP luminescence; hits give low values. AID 719, 2007. viability, % at 10 µM. 85,000 tested, 1.1% active;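 active = viability at or below 50% in the single dose screen; inactive = viability above 50%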;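 note: compound exposure lasted 72 h before the ATP readout; 100% = median luminescence of untreated cell-only wells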
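Test system: LL 47 human lung fibroblasts; Quantity: 1,150 cells/well; Buffer or medium: IMEM plus 15% FBS; Dosing: tenfold compound dosing solution, DMSO at 0.1%; Timing: overnight cell rest, 72 h compound treatment at 37 °C; Detection: ATP-based CellTiter-Glo luminescent readout; Read-out basis: viability percentage against median untreated-cell control; Controls: cell-only wells, no compound.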
* hit, by the source's call; x = no result given.

SMILES	HUVEC prolif 384	Jurkat tox 60K	H69AR growth 86K	Lung fibro prol
COc1ccc(C(=O)NCS(=O)(=O)c2ccc(C)cc2)cc1	93	x	94	98
Cc1cccc(N2C(=S)N=C(Nc3c(C)cccc3C)C23CCOC(C)(C)C3)c1 (configuration not stated)	102	x	68	90
CCOc1ccc2ccccc2c1C(=O)N1CCN(c2ccccc2)CC1	49	85*	15*	59
CC(=O)NC1=NN(C(C)=O)C(C)(c2cccs2)S1 (configuration not stated)	76	x	28*	57
O=C(COC(=O)Cc1cccs1)Nc1ccccc1	104	-4	95	104
Cc1c(C(=O)N2CCC(C)CC2)oc2ccc(S(=O)(=O)N3CCC4(CC3)OCCO4)cc12	100	x	68	98
CCCCCn1c(=O)[nH]c2cc(C(=O)NCc3ccc4c(c3)OCO4)ccc2c1=O	59	x	32*	89
O=c1[nH]c2ccc(Cl)cc2c(-c2ccccc2)c1N1CCOCC1	95	-2	79	94
CCOc1ccccc1NC(=O)C1CCCCN1S(=O)(=O)c1ccc(F)cc1 (configuration not stated)	81	x	65	98
CCC(=O)Oc1ccc(C(=O)Nc2ccc3c(c2)C(=O)N(C2CCCCC2)C3=O)cc1	55	x	5.3*	93
CN(C)CCCN1c2ccccc2Sc2ccc(Cl)cc21	50	x	20*	44*
O=C(CN1CCN(S(=O)(=O)c2ccc(Br)cc2)CC1)Nc1ccc(F)cc1	92	3	1.6*	99
O=C(Cn1c(=O)oc2cc(S(=O)(=O)N3CCCC3)ccc21)Nc1cccc(C(F)(F)F)c1	92	20	38*	99
Cc1cc(NC(=O)Cn2nc(-c3ccccc3F)ccc2=O)ccc1-n1cnnn1	100	4	73	97
Cc1[nH]n(-c2ccc([N+](=O)[O-])cc2)c(=O)c1C=NCCN1CCN(C(=O)c2ccc(Br)cc2)CC1	66	x	40*	71
COc1cc2c(C(=O)N3CCN(c4ccccc4)CC3)c(C)oc2cc1Br	87	x	23*	97
CC(=O)c1sc(N2C(=O)c3oc4ccccc4c(=O)c3C2c2ccc(C)o2)nc1C (configuration not stated)	101	8	9.4*	87
Cc1ccc(C(=O)Nc2ccccc2N2CCN(C(=O)C(C)C)CC2)cc1	94	2	81	104
CCCCOC(=O)Cn1c2ccc(OC)cc2c2nc3ccccc3nc21	68	x	28*	71
C=CCOC(=O)C1=C(C)NC(SCC(=O)Nc2nccs2)=C(C#N)C1c1cccs1 (configuration not stated)	18*	x	28*	95
Cn1cccc1Cc1nnc(SCC(=O)Nc2nc3ccccc3s2)n1CCc1ccccc1	43	1	5.4*	76
COc1ccc(Cc2nnc(SCC(=O)Nc3nc(C)cs3)o2)cc1	97	-6	81	94
Cn1c2c(c(=O)n(C)c1=O)C1c3cc(Cl)ccc3OCC1CO2 (configuration not stated)	92	x	98	104
CCCCSc1nnc([C@@H](NC(=O)OC(C)(C)C)C(C)C)o1	108	0	88	99
COc1ccc(-n2c(SCC(=O)NCC3CCCO3)nc3ccccc32)cc1 (configuration not stated)	86	x	93	96
SMILES	HUVEC prolif 384	Jurkat tox 60K	H69AR growth 86K	Lung fibro prol
CCOC(=O)C1CCN(c2c(N3CCN(c4ccccc4OC)CC3)c(=O)c2=O)CC1	100	1	73	103
COc1ccc(CC(=O)NCc2cccs2)cc1	71	14	30*	93
Cn1nnc2cc(C(=O)N3CCC(c4ccccc4)C3)ccc21 (configuration not stated)	89	-5	95	97
Cc1cc(-c2ccccc2)nc2cc(C(=O)N(Cc3ccccc3)Cc3ccccc3)nn12	26*	x	40*	99
COc1ccccc1C(c1nnnn1Cc1ccccc1)N1CCN(C2CCCC2)CC1 (configuration not stated)	88	x	76	90
CCOC(=O)c1c(C)oc2c1c1c(c3ccccc32)OCN(Cc2cccnc2)C1	76	3	12*	85
CC1(C)Cc2nc3sc4c(SCC(=O)NCc5ccco5)ncnc4c3cc2CO1	75	78*	26*	62
N/C(Cc1ccc(Cl)cc1)=N\OC(=O)c1cccc2ccccc12	1.4*	x	-0.4*	57
CCC(=O)OCCNc1cc(Sc2nc3ccccc3s2)c2nonc2c1[N+](=O)[O-]	56	x	1.3*	3.7*
Cc1cc(C)cc(C(=O)N2CC(=O)Nc3ccccc32)c1	45	x	35*	50*
Cc1c(C(=O)N2CCOCC2)[nH]c2c1C(=O)CC(c1ccccc1Cl)C2 (configuration not stated)	56	82*	22*	62
COCC(=O)Nc1cc(C)c2c(=O)oc3ccccc3c2n1	88	-8	84	96
CCC(Sc1nc2cc3c(cc2c(=O)n1Cc1ccco1)OCO3)C(=O)NCCOC (configuration not stated)	109	x	88	97
CCCCN(CC)c1nc(-c2ccncc2)nc2ccccc12	56	x	20*	79
CC(=O)n1nc(-c2ccc(Cl)cc2)nc1NCc1ccco1	57	x	33*	74
CCn1nnc(-c2ccccc2NS(=O)(=O)c2ccc(C(=O)OC)cc2)n1	86	22	17*	104
COC(=O)c1[nH]c2cc(OC)ccc2c1NC(=O)CN1CCN(c2cccc(C)c2)C(C)C1 (configuration not stated)	53	x	15*	98
CCN(CCCNC(=O)CCc1nc(-c2ccc(OC)cc2)no1)c1cccc(C)c1	100	x	84	94
Cn1c(=O)n(CCc2ccccc2)c(=O)c2c1nc1n2CCCN1c1ccc(F)cc1	94	0	69	94
COc1ccc(S(=O)(=O)N2CCSC2c2ccc(N)cc2)cc1 (configuration not stated)	80	1	90	89
COc1ccc(C(=O)N(CN2CCCC2=O)c2nccs2)cc1OC	96	-1	69	102
CCCCCNc1nc(-c2ccccc2)cs1	94	x	90	85
Nc1c(C(O)(C(F)(F)F)C(F)(F)F)cc(C(O)(C(F)(F)F)C(F)(F)F)c2ccccc12	70	x	25*	70
Cc1ccccc1-n1nc(C(=O)c2cccs2)cc(-c2nc3ccccc3[nH]2)c1=N	71	x	38*	78
O=C1NCCCC1C(=O)N1CCN(C(c2ccccc2)c2ccccc2)CC1 (configuration not stated)	97	13	87	106
Cn1nnnc1SCCNCc1ccncc1	103	10	90	97
CN1CC(=O)NC1=NC(=O)c1cc(F)c(F)cc1Cl	100	-6	95	99
CCN(CC)C(=O)CSc1nnc(CNc2ccc(F)cc2)n1-c1ccccc1	97	x	89	97
CCn1c(SCC(=O)Nc2nc3ccc(OC)cc3s2)nc2c1c(=O)n(C)c(=O)n2C	73	4	17*	94
